Screens (PubChem)
bIAP activator: increases bovine intestinal alkaline phosphatase activity. AID 1016. purified bovine IAP, CDP-star luminescence, 30 min; stronger effect = higher value; fold of DMSO-control signal, blank-subtracted. actives 0.17% (n = 200,000). activation factor at 20 µM;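 active = activation factor of 2 or more at 20 µM, a signal rise over negative controls twice the positive control's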
bIAP inh: blocks bovine intestinal alkaline phosphatase activity; purified bovine IAP, CDP-star luminescence, 30 min; 190,000 tested, under 10 active; inhibition, % at 20 µM; AID 1019;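 active = over 50% inhibition of intestinal alkaline phosphatase at 20 µM in the single-dose screen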
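Assay system – bovine IAP enzyme · Quantity – bovine IAP at 1/65,000,000 final dilution · Detection – CDP-star luminescence signal · Times – 30 min reaction at room temperature · Also added – CDP-star substrate at 30 µM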
hIAP act: human IAP activation; purified human IAP, CDP-Star luminescence, 30 min; stronger effect = higher value; 1 = vehicle-only enzyme, 0 = enzyme-free background; AID 2524; actives 0.16% (n = 330,000); activation factor at 10 µM; P09923;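 active = activation factor of the enzyme at least 2-fold when tested at 20 µM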
Target sequence (P09923 whole entry, looked up): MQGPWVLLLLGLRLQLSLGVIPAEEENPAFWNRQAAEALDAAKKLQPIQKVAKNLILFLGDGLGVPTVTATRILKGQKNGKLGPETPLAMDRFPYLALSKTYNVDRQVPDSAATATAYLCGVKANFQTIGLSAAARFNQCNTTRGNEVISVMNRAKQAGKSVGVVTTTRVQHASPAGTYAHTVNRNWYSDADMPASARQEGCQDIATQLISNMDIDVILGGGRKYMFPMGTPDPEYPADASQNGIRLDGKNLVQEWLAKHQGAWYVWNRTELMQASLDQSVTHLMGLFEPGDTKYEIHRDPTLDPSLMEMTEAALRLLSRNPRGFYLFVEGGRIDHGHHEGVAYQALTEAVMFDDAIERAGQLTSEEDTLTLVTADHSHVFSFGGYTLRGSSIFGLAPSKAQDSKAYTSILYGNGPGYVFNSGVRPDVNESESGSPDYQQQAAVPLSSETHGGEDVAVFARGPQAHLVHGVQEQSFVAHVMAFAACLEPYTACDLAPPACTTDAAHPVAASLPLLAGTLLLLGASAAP
mIAP inh: mouse IAP inhibition. inhibition, % at 10 µM. AID 2806. purified mouse IAP, CDP-Star luminescence, 30 min. actives 0.2% (n = 330,000);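 active = inhibition of at least 40% at 10 µM in the primary screen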;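 note: plate controls were DMSO with enzyme for no effect and no enzyme wells for full effect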
mIAP act: increases mouse intestinal alkaline phosphatase activity. muIAP, CDP-Star luminescence, 30 min; stronger effect = higher value; 1 = vehicle-only enzyme signal, 0 = enzyme-free wells. activation factor at 10 µM. actives 0.24% (n = 330,000);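 active = activation factor of at least 2 at 20 µM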
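System: Mouse IAP enzyme | Also added: CDP-Star substrate | Dosing: Compounds dispensed in DMSO | Schedule: 30 min enzyme-substrate-compound incubation at room temperature | Technique: Chemiluminescence readout | Control set: DMSO-only wells and no-enzyme negative control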
hIAP block: blocks human intestinal alkaline phosphatase; actives 0.12% (n = 330,000); inhibition, % at 10 µM; purified IAP, CDP-Star luminescence, 30 min;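 active = inhibition reaching a set limit with compound at 10 µM in the primary screen, cut at about 35% in these data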;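 note: plate controls were DMSO wells with enzyme for no effect and no-enzyme buffer wells for full effect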
hIAP act confirm: human IAP activation confirmation; shares compounds with hIAP act; purified IAP, CDP-Star luminescence, 30 min; stronger effect = lower value; activation (%Activity, negative = activation), % at 8.3 µM; actives 10% (n = 880);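 active = at least twofold enzyme activation in any of six single-dose repeats, which the averaged readout prints as negative percent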
An asterisk follows results filed as active; . = no result shown. Sampled rows, rich in hits. Any-hit rate of the full collection: about 0.77%.

SMILES | bIAP activator | bIAP inh | hIAP act | mIAP inh | mIAP act | hIAP block | hIAP act confirm
CCCCN1C(=O)C2(NNc3ccccc3O2)c2ccccc21 (stereo unspecified) | 2.7* | -169.0 | 0.755 | 5.3 | 0.947 | 24.5 | .
COc1cccc2c1cc1c(=O)n(CC(=O)NCCCN3CCN(C)CC3)nc(C)n12 | . | . | 0.568 | 3.0 | 0.97 | 43.2* | 0.3
COc1cc(CNCc2ccccn2)ccc1OCC(N)=O | 1 | -2.5 | 1.02 | -9.9 | 1.1 | -2.5 | .
CC(C)Cn1c(-c2ccccc2)nc(=S)c2c1CCCC2 | 0.7 | 26.2 | 1.04 | 9.3 | 0.907 | -4.0 | .
CCc1ccccc1NC(=O)CCS(=O)(=O)c1ccc(OC)cc1 | . | . | 0.906 | 1.7 | 0.983 | 9.4 | .
COc1ccc(CNC(=O)c2csc(Cc3ccccc3)n2)cc1 | 0.9 | 9.0 | 2.05* | 10.0 | 0.9 | -104.6 | 9.3
CCn1ncc(/C=N\NC(=O)c2ccc3c(c2)c(C)c(C)n3Cc2ccccc2)c1C | 4.5* | -347.4 | 0.897 | -240.3 | 3.4* | 10.3 | .
Cc1ccc2oc(C(=O)Nc3nonc3C)c(C)c2c1 | . | . | 0.621 | -4.4 | 1.04 | 37.9* | -19.7
C#CCOc1ccccc1C(N)=O | . | . | 0.922 | 2.3 | 0.977 | 7.8 | .
Cc1cc(C)cc(OCC(=O)Nc2ccccc2N2CCCCC2)c1 | 1 | 0.0 | 0.971 | 7.6 | 0.924 | 2.9 | .
CCN(CC)S(=O)(=O)c1cccc(C(=O)Nc2cc(C)on2)c1 | . | . | 1.31 | -2.8 | 1.03 | -31.4 | .
C[C@H](NC(=O)[C@H]1N2C(=O)c3ccccc3C2SC1(C)C)C(=O)N1CCC[C@H]1C(=O)O (stereo partly specified) | . | . | 0.942 | 13.7 | 0.863 | 5.8 | .
COc1ccc(CC(=O)NNC2=Nc3cccc4cccc2c34)cc1 | . | . | 2.19* | -5.9 | 1.06 | -119.3 | 12.2
O=C(NCC(=O)c1ccccc1)OCc1ccc([N+](=O)[O-])cc1 | . | . | 0.755 | 8.2 | 0.918 | 24.5 | .
COc1cc(NC(=O)COc2ccc(-n3ccnc3)cc2)cc(OC)c1 | 1.2 | -24.9 | 1.28 | -9.8 | 1.1 | -28.0 | .
Cc1ccc(-n2c(-c3cccnc3)n[nH]c2=S)c(C)c1 | 0.9 | 14.5 | 3* | 5.6 | 0.944 | -200.4 | 14.7
CCCn1c(=O)c(C(=O)NNC(=O)c2ccc(Cl)cc2Cl)c(O)c2ccccc21 | . | . | 2.95* | 3.1 | 0.969 | -194.8 | -67.7
NNC(=S)Nc1ccc(S(=O)(=O)N2CCOCC2)cc1 | . | . | 0.986 | 7.3 | 0.927 | 1.4 | .
CC1CC(C)CN(S(=O)(=O)c2ccc3c(c2)NC(=O)C(C)C(=O)N3)C1 (stereo unspecified) | . | . | 1.03 | 15.0 | 0.85 | -2.8 | .
O=C(Cn1c(CO)nc2ccccc21)Nc1ccccc1Cl | 0.9 | 5.0 | 0.98 | -1.1 | 1.01 | 2.0 | .
O=C(N/N=C/c1cccs1)c1cc(-c2ccc(Cl)s2)[nH]n1 | . | . | 2.02* | 3.6 | 0.964 | -101.7 | -13.7
O=C(NNc1nc2c(F)cccc2s1)c1cc(=O)c2ccccc2o1 | 1 | 4.4 | 2.74* | 20.5 | 0.795 | -174.3 | 10.9
O=C(COc1ccccc1Cl)N1CCN(c2ccc([N+](=O)[O-])c(N3CCCCC3)c2)CC1 | 0.8 | 17.2 | 2.06* | 14.7 | 0.853 | -106.5 | -60.9*
CCOC(=O)C1CCN(C(=O)CCC(=O)NNc2nc3ccccc3c3nc(C)nn23)CC1 | . | . | 2.75* | 18.8 | 0.812 | -174.8 | -2.5
CCNC(=O)Nc1ccccc1C(=O)OC | 1 | -2.4 | 1.19 | -5.0 | 1.05 | -18.9 | .
SMILES | bIAP activator | bIAP inh | hIAP act | mIAP inh | mIAP act | hIAP block | hIAP act confirm
CC(C)(C)NCC(=O)c1c[nH]c2ccccc12 | 0.9 | 9.8 | 2.08* | -14.9 | 1.15 | -108.3 | -58.1
COc1cccc(/C=N/Nc2nc(-c3cccnc3)nc3ccccc23)c1 | . | . | 0.421 | 2.3 | 0.977 | 57.9* | 0.0
COc1cc(C(=O)NCC(=O)N/N=C/c2ccc(-c3ccc([N+](=O)[O-])cc3)o2)cc(OC)c1OC | . | . | 0.639 | 13.9 | 0.861 | 36.1* | 18.7
CCC(C)(C)C1CCc2[nH]nc(C(=O)N/N=C(\C)c3ccco3)c2C1 (stereo unspecified) | . | . | 2.1* | 2.0 | 0.98 | -109.7 | 62.7
Cc1ccc(S(=O)(=O)NC(CC(=O)NCC2CCCO2)c2ccco2)cc1 (stereo unspecified) | 1 | 1.7 | 0.614 | -14.9 | 1.15 | 38.6* | -2.6
Cc1noc(C)c1COc1ccccc1C(=O)NCCOc1ccccc1 | . | . | 1.03 | -7.7 | 1.08 | -2.7 | .
NS(=O)(=O)c1ccc(N2N=C(c3ccccc3)CC2c2ccccc2Br)cc1 (stereo unspecified) | . | . | . | -75.5 | 1.75 | . | .
COc1ccc(C=O)c2[nH]c3c(Cl)ncnc3c12 | . | . | 1.15 | 6.4 | 0.936 | -14.7 | .
Cc1ccc(C)c(C(=O)OCC(=O)Nc2cccc(S(=O)(=O)N3CCCCC3)c2)c1 | . | . | 1.02 | -81.5 | 1.81 | -1.6 | .
O=C(/C=C/c1cccs1)NC(=S)NNC(=O)c1ccccc1O | 1.3 | -34.5 | 2.37* | 30.5 | 0.695 | -136.7 | 27.9
Cc1cccc(-n2ncc3c(NNC(=O)c4ccco4)ncnc32)c1 | . | . | 3.47* | 4.1 | 0.959 | -246.8 | -74.5*
CC(=O)NC(=S)Nc1ccccc1C(=O)Nc1ccccc1 | 1.4 | -39.9 | 2.5* | 20.8 | 0.792 | -149.6 | -31.1
COc1ccccc1C(=O)NCC(=O)N1CC=C(c2ccccc2)CC1 | . | . | 0.978 | -6.0 | 1.06 | 2.2 | .
Cn1cccc1/C=C1\SC(=S)N(NC(=O)c2ccccc2O)C1=O | . | . | 0.939 | 32.9 | 0.671 | 6.1 | .
COc1cc(OC)cc(C(=O)NNC(=O)c2nn(C)c(=O)c3ccccc23)c1 | . | . | 2.06* | -3.7 | 1.04 | -106.4 | 23.2
COc1ccc(NC(=O)CN(C)S(=O)(=O)c2ccc3[nH]c(=O)oc3c2)cc1 | . | . | 1.05 | 14.5 | 0.855 | -5.1 | .
COc1cc(/C=C2\SC(=S)N(N(C)c3ccccc3)C2=O)ccc1O | . | . | 0.586 | 30.5 | 0.695 | 41.4* | 60.4
CC(C)(C)NC(=O)c1ccc2c(c1)C1C3CCC(C3)C1C(c1ccccc1)N2 (stereo unspecified) | 1 | 4.1 | 0.897 | -9.1 | 1.09 | 10.3 | .
Cc1ccc(C(=O)N(NC2=NS(=O)(=O)c3ccccc32)S(=O)(=O)c2ccc(C)cc2)cc1 | 1 | 1.7 | 2.37* | -2.2 | 1.02 | -137.4 | -26.5
Cc1cc(C)c(S(=O)(=O)N2CCOC2CNC(=O)C(=O)NCCN2CCOCC2)c(C)c1 (stereo unspecified) | . | . | 0.91 | -3.3 | 1.03 | 9.0 | .
COc1ccccc1/C=C/C=N/n1c(-c2ccccn2)n[nH]c1=S | . | . | 0.955 | 3.5 | 0.965 | 4.5 | .
CCOC(=O)C1=CC[C@]2(C)c3c(c4ccccc4n3C)C(=O)C1N2C | . | . | 1.03 | 2.4 | 0.976 | -3.5 | .
